# Results published in ChEMBL document CHEMBL2021810, “Synthesis, anticancer activities, and cellular uptake studies of lipophilic derivatives of doxorubicin succinate” (J Med Chem, 2012).
# Active and inactive are the calls of the source. The calls are words filed in the database; no cut-off is given here.
# Assays:
# HT-29 [1] = assay: Growth inhibition of human HT-29 cells at 1 uM after 96 hrs by CellTiter assay; type: functional, cell-based
# [2] = target: DNA topoisomerase 2-alpha (Homo sapiens) (UniProt P11388); assay: Inhibition of topoisomerase 2-mediated KDNA decatenation at 15 to 20 uM after 30 mins by gel electrophoretic analysis
# How it was run: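 Eukaryotic Topo II decatenation of kDNA (0.1 μg) in Tris-HCl 50 mM pH 8.0, NaCl 150 mM, MgCl2 10 mM, DTT 0.5 mM, ATP 2 mM with compound at 1–25 μM final, 30 min at 37 °C; stopped with sarkosyl buffer; products resolved on 1% agarose with ethidium bromide.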
# Serum = assay: Binding affinity to serum proteins in fetal bovine serum at 1 mM; type: ADME, cell-free, Bos taurus; details: cattle, 1000 µM
# MDA-MB-361 [3] = assay: Inhibition of cell proliferation of human MDA-MB-361 cells at 1 uM by CellTiter assay; type: functional, cell-based; details: TDE = time-dependent effect
# [4] = Drug metabolism in fetal bovine serum assessed as compound hydrolysis at 1 uM after 12 hrs by HPLC analysis
# [5] = Cellular uptake in doxorubicin-resistant human SKOV3 cells at 5 uM incubated for 1 hr followed by incubation with fresh media for 24 hrs measured by confocal microscopic analysis; type: ADME, cell-based, Cytoplasm; details: sk-ov-3, 1 h
# How it was run: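 SK-OV-3 cells seeded overnight on coverslips in EMEM, exposed to 5 μM compound in opti-MEM for 1 h at 37 °C, washed, then kept in fresh serum-containing medium 24 h; PBS-washed and imaged by laser scanning confocal microscopy, rhodamine and phase contrast channels.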
# MDA-MB-468 [6] = assay: Inhibition of cell proliferation of human MDA-MB-468 cells at 1 uM after 120 hrs by CellTiter assay; type: functional; details: MDA-MB-468, 120 h
# [7] = Drug metabolism in fetal bovine serum assessed as compound hydrolysis at 1 uM after 48 hrs by HPLC analysis
# [8] = Chemical stability of the compound in pH 8, reaction buffer containing Tris-HCl, NaCl, MgCl2, dithiothreitol and ATP; type: physicochemical
# How it was run: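 Compound held in Topo II reaction buffer (Tris-HCl 50 mM pH 8.0, NaCl 150 mM, MgCl2 10 mM, DTT 0.5 mM, ATP 2 mM) without enzyme; hydrolysis followed by HPLC.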
# SK-OV-3 [9] = assay: Cytotoxicity against human SKOV3 cells at 10 uM incubated for 1 hr followed by incubation in compound-free medium for 72 hrs by MTT assay; type: functional
# How it was run: (§1)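 SK-OV-3 cells plated overnight at 5000 cells/well; exposed to compound (up to 10 μM), then medium replaced with drug-free medium for 72 h; MTT added 2 h, formazan read at 490 nm; % cytotoxicity = (OD untreated − OD treated)/OD untreated × 100.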
# SK-OV-3 [10] = assay: Growth inhibition of human SKOV3 cells at 1 uM after 96 hrs by CellTiter assay; type: functional, cell-based
# CCRF-CEM [11] = assay: Growth inhibition of human CCRF-CEM cells at 1 uM after 96 hrs by CellTiter assay; type: functional, cell-based
# CCRF-CEM [12] = assay: Drug metabolism in human CCRF-CEM cells assessed as doxorubicin formation at 1 uM by HPLC analysis; type: ADME, cell-based; details: TDE = time-dependent effect
# How it was run: (§2)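 CCRF-CEM cells grown in serum-free RPMI, exposed to 1 μM compound 4 h at 37 °C, then moved to drug-free serum-free RPMI for set times; pellets washed with ice-cold PBS, extracted with methanol/chloroform/isopropanol (4:3:1), filtered; parent and released Dox quantified by HPLC at 490 nm.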
# HT-29 [13] = assay: Inhibition of cell proliferation of human HT-29 cells at 1 uM after 96 to 120 hrs by CellTiter assay; type: functional
# [14] = Drug metabolism in human CCRF-CEM cells assessed as compound hydrolysis at 1 uM after 48 hrs by HPLC analysis; type: ADME, cell-based; details: read-out: Drug metabolism; how it was run: as §2
# MDA-MB-361 [15] = assay: Growth inhibition of human MDA-MB-361 cells at 1 uM after 96 hrs by CellTiter assay; type: functional, cell-based
# [16] = Drug metabolism in human CCRF-CEM cells assessed as compound hydrolysis at 1 uM after 12 hrs by HPLC analysis; type: ADME, cell-based; details: read-out: Drug metabolism; how it was run: as §2
# SK-OV-3 [17] = assay: Cytotoxicity against human SKOV3 cells at 5 to 10 uM by MTT assay relative to doxorubicin; type: functional; how it was run: as §1
# MDA-MB-468 [18] = assay: Inhibition of cell proliferation of human MDA-MB-468 cells at 1 uM after 96 to 120 hrs by CellTiter assay; type: functional
# HT-29 [19] = assay: Inhibition of cell proliferation of human HT-29 cells at 1 uM by CellTiter assay; type: functional, cell-based; details: TDE = time-dependent effect
# MDA-MB-361 [20] = assay: Inhibition of cell proliferation of human MDA-MB-361 cells at 1 uM after 96 to 120 hrs by CellTiter assay; type: functional
# SK-OV-3 [21] = assay: Inhibition of cell proliferation of human SKOV3 cells at 1 uM after 96 to 120 hrs by CellTiter assay; type: functional
# SK-OV-3 [22] = assay: Cytotoxicity against human SKOV3 cells at > = 100 nM after 72 hrs by MTT assay; type: functional, cell-based; how it was run: as §1
# [23] = Half life in PBS at 1 mM by HPLC analysis; type: physicochemical
# How it was run: (§3)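 Compound (50 μL of 1 mM DMSO stock) incubated in 1 mL of 100% FBS or PBS pH 7.0 at 37 °C with shaking; aliquots taken from 10 min to 96 h, diluted with water, analysed by HPLC at 490 nm; peak areas give % remaining and % released Dox.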
# CCRF-CEM [24] = assay: Inhibition of cell proliferation of human CCRF-CEM cells at 1 uM by CellTiter assay; type: functional, cell-based; details: TDE = time-dependent effect
# CCRF-CEM [25] = assay: Inhibition of cell proliferation of human CCRF-CEM cells after 96 hrs by CellTiter assay; type: functional, cell-based
# [26] = Half life in fetal bovine serum at 1 mM by HPLC analysis; type: ADME, cell-free, Bos taurus; details: cattle; how it was run: as §3
# MDA-MB-468 [27] = assay: Inhibition of cell proliferation of human MDA-MB-468 cells at 1 uM by CellTiter assay; type: functional, cell-based; details: TDE = time-dependent effect
# SK-OV-3 [28] = assay: Inhibition of cell proliferation of human SKOV3 cells at 1 uM by CellTiter assay; type: functional, cell-based; details: TDE = time-dependent effect
# MDA-MB-468 [29] = assay: Growth inhibition of human MDA-MB-468 cells at 1 uM after 96 hrs by CellTiter assay; type: functional, cell-based
# SK-OV-3 [30] = assay: Cellular uptake in doxorubicin-resistant human SKOV3 cells at 5 uM after 30 mins by FACS analysis relative to doxorubicin; type: ADME, cell-based; details: sk-ov-3, 0.5 h
# How it was run: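 SK-OV-3 cells plated overnight in EMEM (2 × 10^5 cells/well); compound 5 μM added in opti-MEM, 30 min at 37 °C; cells trypsinized, PBS-washed, analysed by flow cytometry on FL2 channel; mean fluorescence of 10000 cells; triplicate.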
# CCRF-CEM [31] = assay: Inhibition of cell proliferation of human CCRF-CEM cells at 1 uM after 96 to 120 hrs by CellTiter assay; type: functional
# [32] = Drug uptake in doxorubicin-resistant human SKOV3 cell cytoplasm at 5 uM after 1 hr by confocal microscopic analysis; type: ADME, cell-based; details: sk-ov-3, 1 h
# How it was run: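 Coverslip-grown SK-OV-3 cells (seeded overnight, EMEM) treated with 5 μM compound in opti-MEM for 1 h at 37 °C, PBS-washed three times, mounted and imaged by laser scanning confocal microscopy using rhodamine and phase contrast channels for Dox fluorescence.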
# DNA topoisomerase 2-alpha (Homo sapiens), sequence (P11388 whole entry): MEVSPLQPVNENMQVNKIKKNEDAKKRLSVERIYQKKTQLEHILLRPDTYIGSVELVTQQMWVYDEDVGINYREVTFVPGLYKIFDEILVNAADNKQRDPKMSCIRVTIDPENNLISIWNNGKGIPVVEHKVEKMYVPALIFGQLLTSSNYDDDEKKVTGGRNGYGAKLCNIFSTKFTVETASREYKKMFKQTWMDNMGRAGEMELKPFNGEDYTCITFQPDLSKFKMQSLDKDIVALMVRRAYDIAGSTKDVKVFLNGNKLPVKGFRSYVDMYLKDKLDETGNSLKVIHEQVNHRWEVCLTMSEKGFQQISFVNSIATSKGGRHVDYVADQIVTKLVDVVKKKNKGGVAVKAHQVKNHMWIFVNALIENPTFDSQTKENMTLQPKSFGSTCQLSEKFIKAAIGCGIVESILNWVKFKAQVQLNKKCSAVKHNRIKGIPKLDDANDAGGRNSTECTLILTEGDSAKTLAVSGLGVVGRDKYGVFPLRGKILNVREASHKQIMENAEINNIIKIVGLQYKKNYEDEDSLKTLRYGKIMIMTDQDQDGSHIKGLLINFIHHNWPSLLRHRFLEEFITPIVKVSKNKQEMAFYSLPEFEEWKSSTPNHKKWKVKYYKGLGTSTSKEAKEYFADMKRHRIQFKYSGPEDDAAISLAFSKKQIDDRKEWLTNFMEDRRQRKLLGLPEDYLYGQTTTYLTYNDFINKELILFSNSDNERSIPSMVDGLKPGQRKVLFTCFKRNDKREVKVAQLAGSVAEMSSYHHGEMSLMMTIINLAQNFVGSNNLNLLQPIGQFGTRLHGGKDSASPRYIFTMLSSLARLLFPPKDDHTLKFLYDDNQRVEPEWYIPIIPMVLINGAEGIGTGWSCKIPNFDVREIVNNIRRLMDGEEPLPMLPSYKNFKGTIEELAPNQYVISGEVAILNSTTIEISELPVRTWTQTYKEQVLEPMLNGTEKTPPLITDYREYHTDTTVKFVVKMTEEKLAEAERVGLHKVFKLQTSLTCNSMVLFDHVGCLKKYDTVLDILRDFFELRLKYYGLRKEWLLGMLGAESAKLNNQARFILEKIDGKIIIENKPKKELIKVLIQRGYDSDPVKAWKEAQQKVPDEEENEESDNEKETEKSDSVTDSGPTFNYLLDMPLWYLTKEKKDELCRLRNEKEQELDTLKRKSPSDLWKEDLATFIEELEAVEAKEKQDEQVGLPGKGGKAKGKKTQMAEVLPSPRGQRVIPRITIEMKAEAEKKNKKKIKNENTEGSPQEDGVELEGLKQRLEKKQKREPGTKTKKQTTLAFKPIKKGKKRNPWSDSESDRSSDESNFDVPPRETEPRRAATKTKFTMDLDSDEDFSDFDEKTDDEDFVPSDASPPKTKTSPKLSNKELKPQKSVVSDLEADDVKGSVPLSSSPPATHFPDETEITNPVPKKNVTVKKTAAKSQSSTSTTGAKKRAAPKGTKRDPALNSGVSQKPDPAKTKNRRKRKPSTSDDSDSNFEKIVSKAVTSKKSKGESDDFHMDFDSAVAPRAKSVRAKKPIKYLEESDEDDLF
compound,measurement,setting,value
CCCCCCCCCCCCCCNC(=O)CCC(=O)OCC(=O)[C@]1(O)Cc2c(O)c3c(c(O)c2[C@@H](O[C@H]2C[C@H](N)[C@H](O)[C@H](C)O2)C1)C(=O)c1c(OC)cccc1C3=O,growth inhibition (GI),HT-29 [1],Active
same,inhibition,[2],Active
same,PB,Serum,Not Active
same,inhibition,MDA-MB-361 [3],tde
same,"metabolised at 12 h, 1 µM",[4],20%
same,Drug uptake,[5],Active
same,inhibition at 1 µM,MDA-MB-468 [6],70.2%
same,"metabolised at 48 h, 1 µM",[7],30%
same,Stability,[8],Stable
same,Activity,SK-OV-3 [9],67.1%
same,growth inhibition (GI),SK-OV-3 [10],Active
same,growth inhibition (GI),CCRF-CEM [11],Active
same,Drug metabolism,CCRF-CEM [12],tde
same,inhibition at 1 µM,HT-29 [13],60%
same,"metabolised at 48 h, 1 µM",[14],98%
same,growth inhibition (GI),MDA-MB-361 [15],Active
same,"metabolised at 12 h, 1 µM",[16],> 75%
same,fold change (FC),SK-OV-3 [17],1.4
same,inhibition at 1 µM,MDA-MB-468 [18],49%
same,inhibition,HT-29 [19],tde
same,inhibition at 1 µM,MDA-MB-361 [20],66%
same,inhibition at 1 µM,SK-OV-3 [21],54%
same,Activity,SK-OV-3 [22],Active
same,half-life at 1000 µM,[23],19.3 h
same,inhibition,CCRF-CEM [24],tde
same,IC50,CCRF-CEM [25],77 nM
same,half-life at 1000 µM,[26],8.3 h
same,inhibition,MDA-MB-468 [27],tde
same,inhibition,SK-OV-3 [28],tde
same,growth inhibition (GI),MDA-MB-468 [29],Active
same,fold change (FC),SK-OV-3 [30],3
same,inhibition at 1 µM,CCRF-CEM [31],69%
same,Drug uptake,[32],Active
